Laboratory results from ChEMBL document CHEMBL4049392, “New azole derivatives showing antimicrobial effects and their mechanism of antifungal activity by molecular modeling studies” (Eur J Med Chem, 2017).
≈ marks a conversion by molar mass, not a printed value.

Legend:
[1] = tested on: Pichia kudriavzevii; test: Anti-fungal activity against Candida krusei ATCC 6258 after 48 hrs by broth microdilution method; type: functional; conditions: ATCC 6258, 48 h
In short: (§1)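 CLSI broth microdilution in RPMI 1640 (with glutamine, without bicarbonate) buffered to pH 7.0 with MOPS. Inoculum was prepared from 24 h Sabouraud dextrose agar subcultures, final 0.5 to 2.5 10^3 cfu/mL. Twofold dilutions were made from DMSO stocks. Incubated 35 °C for 48 h. MIC was the lowest concentration with no visible growth; for the fluconazole reference, MIC was taken at about 80% growth inhibition versus control.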

[2] = tested on: Pseudomonas aeruginosa; test: Antibacterial activity against Pseudomonas aeruginosa ATCC 27853 after 18 to 24 hrs by broth microdilution method; type: functional
In short: (§2)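 CLSI broth microdilution in Mueller Hinton broth, with inoculum from 24 h Mueller Hinton agar subcultures, final about 5 10^5 cfu/mL. Compounds were dissolved in DMSO and tested as twofold dilutions in wells. Plates were incubated at 35 °C for 18–24 h. MIC was read as the lowest concentration completely inhibiting visible growth. Ciprofloxacin was the reference.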

[3] = tested on: Candida albicans; test: Anti-fungal activity against Candida albicans ATCC 90028 after 48 hrs by broth microdilution method; type: functional; conditions: ATCC 90028, 48 h; in short: as §1
[4] = tested on: Escherichia coli; test: Antibacterial activity against Escherichia coli ATCC 25922 after 18 to 24 hrs by broth microdilution method; type: functional; in short: as §2
[5] = tested on: Staphylococcus aureus; test: Antibacterial activity against Staphylococcus aureus ATCC 29213 after 18 to 24 hrs by broth microdilution method; type: functional; in short: as §2
[6] = tested on: Enterococcus faecalis; test: Antibacterial activity against Enterococcus faecalis ATCC 29212 after 18 to 24 hrs by broth microdilution method; type: functional; in short: as §2
[7] = tested on: Candida parapsilosis; test: Anti-fungal activity against Candida parapsilosis ATCC 90018 after 48 hrs by broth microdilution method; type: functional; conditions: Lodderomyces parapsilosis, ATCC 90018, 48 h; in short: as §1
[8] = Cytotoxicity against human U937 cells assessed as cell viability at 10 to 100 ug/ml after 48 hrs by MTT assay relative to control; type: cell-based, U-937; conditions: read-out: Activity
In short: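 U937 human monocytic cells, 4 10^3 per well in RPMI-1640 with 10% FBS, L-glutamine, penicillin and streptomycin, at 37 °C and 5% CO2. Compounds in DMSO were added at five final concentrations for 48 h, in triplicate. MTT was added for 4 h, formazan was dissolved overnight in SDS/23% DMF, and OD was read at 570 nm. Results are % reduction in viable cells versus control.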

[9] = tested on: Nakaseomyces glabratus; test: Anti-fungal activity against drug-resistant Candida glabrata after 48 hrs by broth microdilution method; type: functional
In short: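 Clinical resistant C. glabrata isolate, stored frozen in glycerol and subcultured twice on Sabouraud dextrose agar. CLSI broth microdilution in RPMI 1640 (glutamine, no bicarbonate) buffered to pH 7.0 with MOPS. Inoculum from 24 h subcultures, final 0.5 to 2.5 x10^3 cfu/mL. DMSO-dissolved compounds in twofold dilutions, 35 C for 48 h. MIC is the lowest concentration giving complete visual growth inhibition; fluconazole reference read at about 80% inhibition.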

[10] = tested on: Candida albicans; test: Antibiofilm activity against Candida albicans SC5314 after 24 hrs by turbidity assay; type: functional
In short: (§3)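 Biofilms were grown on Calgary device pegs from a 10^6 cfu/mL inoculum for 24 h at 37 °C. Pegs were rinsed in saline, then challenged with twofold dilutions for 24 h at 35 °C. Biofilm was recovered by 5 min sonication into RPMI 1640 with 2% glucose and incubated overnight. OD was read at 550 nm plus visual turbidity. MBEC was the lowest concentration preventing regrowth. MBIC was the minimum concentration preventing initial biofilm formation, judged by visual turbidity.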

[11] = tested on: Candida albicans; test: Antibiofilm activity against Candida albicans SC5314 after 24 hrs by spectrophotometric method; type: functional; in short: as §3

Row | Compound | MIC [1] [µg/mL] | MIC [2] [µg/mL] | MIC [3] [µg/mL] | MIC [4] [µg/mL] | MIC [5] [µg/mL] | MIC [6] [µg/mL] | MIC [7] [µg/mL] | viability at 48 h [8] [%] | MIC [9] [µg/mL] | MBIC [10] [µg/mL] | MBEC [11] [µg/mL]
1 | OC(Cn1ccnc1)c1ccccc1 (stereo not drawn) | 256 (≈ 1360 µM) | 512 (≈ 2720 µM) | 256 (≈ 1360 µM) | 512 (≈ 2720 µM) | 1020 (≈ 5440 µM) | 512 (≈ 2720 µM) | 256 (≈ 1360 µM) |  |  |  | 
2 | OC(Cn1ccnc1)c1ccc(Cl)cc1 (stereo not drawn) | 256 (≈ 1150 µM) | 256 (≈ 1150 µM) | 128 (≈ 575 µM) | 256 (≈ 1150 µM) | 64 (≈ 287 µM) | 128 (≈ 575 µM) | 128 (≈ 575 µM) |  |  |  | 
3 | CC(=O)OC(Cn1ccnc1)c1ccccc1.Cl (stereo not drawn) | 128 | 256 | 128 | 512 | 1020 | 256 | 64 |  |  |  | 
4 | Cl.O=C(Cc1ccccc1)OC(Cn1ccnc1)c1ccc(Cl)cc1 (stereo not drawn) | 4 | 256 | 0.5 | 256 | 16 | 256 | 2 | 70 to 80 | 4 |  | 
5 | Cl.O=C(OC(Cn1ccnc1)c1ccc(Cl)cc1)c1ccc(-c2ccccc2)cc1 (stereo not drawn) | 4 | 256 | 0.25 | 512 | 512 | 256 | 0.25 | 70 to 80 | 4 | 4 | 512
6 | CCCC(CCC)C(=O)OC(Cn1ccnc1)c1ccc(Cl)cc1.Cl (stereo not drawn) | 64 | 256 | 128 | 512 | 1020 | 32 | 64 |  |  |  | 
7 | CC(=O)CCC(=O)OC(Cn1ccnc1)c1ccc(Cl)cc1.Cl (stereo not drawn) | 32 | 256 | 64 | 512 | 512 | 256 | 16 |  |  |  | 
8 | Cl.O=C(Cc1ccccc1)OC(Cn1ccnc1)c1ccccc1 (stereo not drawn) | 128 | 128 | 64 | 512 | 128 | 64 | 32 |  |  |  | 
9 | CCCCC(=O)OC(Cn1ccnc1)c1ccc(Cl)cc1.Cl (stereo not drawn) | 8 | 256 | 0.5 | 512 | 32 | 128 | 0.5 | 70 to 80 | 0.25 | 8 | 1024
10 | CC(=O)CCC(=O)OC(Cn1ccnc1)c1ccccc1.Cl (stereo not drawn) | 256 | 256 | 256 | 512 | 512 | 128 | 256 |  |  |  | 
11 | CCC(=O)OC(Cn1ccnc1)c1ccccc1.Cl (stereo not drawn) | 32 | 256 | 64 | 512 | 1020 | 128 | 8 |  |  |  | 
12 | Cl.O=C(CCC(=O)c1ccccc1)OC(Cn1ccnc1)c1ccccc1 (stereo not drawn) | 128 | 256 | 16 | 512 | 128 | 64 | 32 |  |  |  | 
13 | C/C=C/C=C/C(=O)OC(Cn1ccnc1)c1ccccc1.Cl (stereo not drawn) | 32 | 256 | 32 | 512 | 512 | 64 | 8 |  |  |  | 
14 | Cl.O=C(CCC(=O)c1ccccc1)OC(Cn1ccnc1)c1ccc(Cl)cc1 (stereo not drawn) | 16 | 256 | 4 | 256 | 8 | 256 | 4 | 70 to 80 | 32 |  | 
15 | CCCC(=O)OC(Cn1ccnc1)c1ccccc1.Cl (stereo not drawn) | 32 | 256 | 64 | 512 | 512 | 128 | 16 |  |  |  | 
16 | CCCCC(=O)OC(Cn1ccnc1)c1ccccc1.Cl (stereo not drawn) | 32 | 256 | 8 | 512 | 256 | 128 | 8 |  | 32 |  | 

Row | Compound | MIC [1] [µg/mL] | MIC [2] [µg/mL] | MIC [3] [µg/mL] | MIC [4] [µg/mL] | MIC [5] [µg/mL] | MIC [6] [µg/mL] | MIC [7] [µg/mL] | viability at 48 h [8] [%] | MIC [9] [µg/mL] | MBIC [10] [µg/mL] | MBEC [11] [µg/mL]
17 | Cl.O=C(OC(Cn1ccnc1)c1ccccc1)C1CCCCC1 (stereo not drawn) | 128 | 256 | 16 | 512 | 64 | 32 | 16 |  |  |  | 
18 | CCC(=O)OC(Cn1ccnc1)c1ccc(Cl)cc1.Cl (stereo not drawn) | 32 | 256 | 4 | 512 | 256 | 256 | 4 | 70 to 80 | 32 |  | 
19 | Cl.O=C(OC(Cn1ccnc1)c1ccccc1)c1ccccc1 (stereo not drawn) | 64 | 256 | 32 | 256 | 64 | 64 | 32 |  | > 32 |  | 
20 | Cl.O=C(OC(Cn1ccnc1)c1ccc(Cl)cc1)c1ccccc1 (stereo not drawn) | 32 | 256 | 4 | 512 | 128 | 512 | 2 | 70 to 80 | 16 |  | 
21 | Cl.O=C(/C=C/c1ccccc1)OC(Cn1ccnc1)c1ccc(Cl)cc1 (stereo not drawn) | 16 | 256 | 4 | 512 | 1020 | 256 | 2 | 70 to 80 | 2 |  | 
22 | Cl.O=C(CCCc1ccccc1)OC(Cn1ccnc1)c1ccc(Cl)cc1 (stereo not drawn) | 8 | 512 | 2 | 512 | 128 | 128 | 2 | 70 to 80 | 8 |  | 
23 | CC(C)CC(=O)OC(Cn1ccnc1)c1ccc(Cl)cc1.Cl (stereo not drawn) | 4 | 256 | 0.25 | 512 | 32 | 128 | 0.25 | 70 to 80 | 1 | 8 | 1024
24 | CC(C)CC(=O)OC(Cn1ccnc1)c1ccccc1.Cl (stereo not drawn) | 32 | 256 | 2 | 512 | 256 | 128 | 2 |  | > 32 |  | 
25 | C/C=C/C=C/C(=O)OC(Cn1ccnc1)c1ccc(Cl)cc1.Cl (stereo not drawn) | 8 | 256 | 0.5 | 512 | 16 | 128 | 1 | 70 to 80 | 4 | 8 | 1024
26 | CC(=O)OC(Cn1ccnc1)c1ccc(Cl)cc1.Cl (stereo not drawn) | 32 | 256 | 64 | 512 | 256 | 256 | 8 |  |  |  | 
27 | CCCC(CCC)C(=O)OC(Cn1ccnc1)c1ccccc1.Cl (stereo not drawn) | 32 | 256 | 32 | 512 | 16 | 32 | 32 |  | > 32 |  | 
28 | Cl.O=C(OC(Cn1ccnc1)c1ccc(Cl)cc1)C1CCCCC1 (stereo not drawn) | 8 | 1020 | 1 | 256 | 256 | 512 | 1 | 70 to 80 | 0.5 | 8 | 512
29 | Cl.O=C(CCCc1ccccc1)OC(Cn1ccnc1)c1ccccc1 (stereo not drawn) | 32 | 256 | 4 | 1020 | 8 | 128 | 4 |  | > 32 |  | 
30 | O=C(O)c1cn(C2CC2)c2cc(N3CCNCC3)c(F)cc2c1=O [CIPROFLOXACIN] |  | 1.5 (≈ 4.53 µM) |  | 0.005 (≈ 0.0151 µM) | 0.5 (≈ 1.51 µM) | 1.5 (≈ 4.53 µM) |  |  |  |  | 
31 | OC(Cn1cncn1)(Cn1cncn1)c1ccc(F)cc1F [FLUCONAZOLE] | 16 (≈ 52.2 µM) |  | 0.25 (≈ 0.816 µM) |  |  |  | 0.25 (≈ 0.816 µM) |  | 32 (≈ 104 µM) |  | 
